Source: PubChem (Johns Hopkins Ion Channel Center)
Compounds with a hit are over-represented: about 3.7% of the library has one in this group of screens.
KCNQ1 inh: blocks the human KCNQ1 potassium channel; CHO-K1 KCNQ1, FluxOR thallium flux fluorescence; hits give high values; B-score at 10 µM; 310,000 tested, 1.3% active; AID 2642;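 active means compounds whose thallium flux B-score, printed positive for inhibition, exceeds three library SD while starting fluorescence stays within three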;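 further: channel opened by potassium depolarization with thallium stimulus after 20 min compound exposure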
KCNK3 block: human KCNK3 channel inhibition, primary screen; CHO-KCNK3 thallium flux, FluxOR fluorescence; hits give low values; AID 602410; O14649; 340,000 tested, 0.84% active; B-score at 10 µM;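 active means B-score under library mean minus 4 SD, starting fluorescence ratio at most library mean plus 5 SD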;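 further: more negative B-score means stronger inhibition of thallium flux through KCNK3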
Target sequence (O14649 whole entry, looked up): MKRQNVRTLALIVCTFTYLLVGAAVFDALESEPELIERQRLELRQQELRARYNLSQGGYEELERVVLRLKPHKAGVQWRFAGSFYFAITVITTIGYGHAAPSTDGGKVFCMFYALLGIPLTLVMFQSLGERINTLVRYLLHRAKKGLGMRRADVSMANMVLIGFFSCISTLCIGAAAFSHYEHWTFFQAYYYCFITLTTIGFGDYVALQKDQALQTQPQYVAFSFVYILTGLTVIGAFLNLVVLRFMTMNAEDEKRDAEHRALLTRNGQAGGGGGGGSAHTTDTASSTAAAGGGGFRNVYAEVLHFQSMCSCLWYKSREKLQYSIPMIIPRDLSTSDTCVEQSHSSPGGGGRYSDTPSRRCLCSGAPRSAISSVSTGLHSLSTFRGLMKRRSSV
hERG rescue: compounds protecting human hERG from proarrhythmic drug block; Q12809; 310,000 tested, 0.51% active; CHO-hERG, FluxOR thallium flux, dofetilide IC70 present; activation (rescue from dofetilide block), less the hit threshold, % at 10 µM;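 active means activation above the mean of controls blocked by dofetilide plus 5 SD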;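 further: thallium influx through hERG after potassium depolarization seen as dye fluorescence rise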
KCNQ1 act: human KCNQ1 channel potentiation or activation; P51787; CHO-K1 KCNQ1, thallium flux FluxOR fluorescence; hits give high values; B-score at 10 µM; 310,000 tested, 0.35% active; AID 2648;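 active means fluorescence ratio B-score, a plate-corrected score, at least three library SD, with initial intensity B-score within 5 SD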
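Material: CHO-K1 cells stably expressing KCNQ1. Medium: assay buffer for compound exposure, DMSO matched across wells. Reagent: K+/Tl+ depolarizing stimulus. Compound dosing: single-concentration screen. Times: 37 °C overnight plating, 90-min dark dye load, 20-min compound pretreatment. Technique: FluxOR Tl+ flux fluorescence.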
KCNK9 inh: human KCNK9 channel inhibition; 310,000 tested, 1.2% active; Q9NPC2; HEK293 KCNK9, FluxOR thallium flux fluorescence; hits give low values; AID 488922; B-score at 10 µM;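 active means ratio B-score over 3 SD below the library mean, with starting fluorescence within 5 SD of its mean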;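 further: negative B-score means less thallium flux so channel inhibition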
Target sequence (Q9NPC2 whole entry, looked up): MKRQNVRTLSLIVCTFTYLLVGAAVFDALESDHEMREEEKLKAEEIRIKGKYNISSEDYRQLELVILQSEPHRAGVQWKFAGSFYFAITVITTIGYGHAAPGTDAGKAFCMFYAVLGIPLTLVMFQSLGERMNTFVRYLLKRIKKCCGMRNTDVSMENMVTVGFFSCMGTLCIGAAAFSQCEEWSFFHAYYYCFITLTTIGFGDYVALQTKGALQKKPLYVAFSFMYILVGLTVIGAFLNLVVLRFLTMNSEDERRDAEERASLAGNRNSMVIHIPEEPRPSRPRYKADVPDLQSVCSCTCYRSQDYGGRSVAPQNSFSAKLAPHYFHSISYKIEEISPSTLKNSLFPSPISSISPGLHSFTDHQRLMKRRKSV
Kir21 inh: inhibitors of mouse Kir2.1 inward-rectifier potassium channel; P35561; HEK293-Kir2.1, FluxOR thallium flux fluorescence; hits give low values; B-score at 10 µM; 310,000 tested, 0.85% active;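 active means fluorescence ratio B-score at or below minus 3 SD of library scores, with starting-brightness B-score within 2 SD, cut at about -4.2 in these data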;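 further: channel flux triggered by added potassium and thallium sulfate stimulus; B-score of peak minus minimum fluorescence over baseline after thallium stimulus; more negative B-score means stronger Kir2.1 block with less thallium influx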
KCNK9 inh conf: confirmation of human KCNK9 potassium channel inhibitors; 4,900 tested, 43% active; HEK293 KCNK9 cells, FluxOR thallium flux fluorescence; shares compounds with KCNK9 inh; inhibition, % at 10 µM;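 active means thallium signal inhibited by more than 5 SD of the compound-free buffer control wells, on both duplicate plates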
Kir21 sel: mouse Kir2.1 off-target activity of KCNK9 modulators | 4,900 tested, 4% active | inhibition, % at 10 µM | AID 492993 | shares compounds with KCNK9 inh | Kir2.1 cells, FluxOR thallium flux fluorescence;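 active means thallium signal drop more than 5 SD beyond the mean of the no-compound control wells, seen in both duplicate plates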;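 further: signal is fluorescence rise after thallium addition divided by baseline fluorescence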
HEK293 Tl ctr: second counter-screen for KCNK9 modulators: effect in non-induced cells | inhibition, % at 10 µM | shares compounds with KCNK9 inh | 4,900 tested, 40% active | non-induced KCNK9-HEK293, FluxOR thallium flux | AID 492997;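 active means thallium signal drop beyond 5 SD of the untreated control mean, on both duplicate plates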
Large screens that a line does not name were inactive (follow-up assays come after a bar, where shown).

O=C(COc1ccc2c3c(c(=O)oc2c1)CCCC3)NCCCN1CCOCC1	none
CCOc1ccc(/C=C2\SC(=S)N(CCC(=O)Nc3ccc(C(=O)O)cc3)C2=O)cc1	none
CCn1c(SCC(=O)N/N=C/C(C)=C\c2ccco2)nnc1-c1ccccc1	none | KCNK9 inh conf inactive | Kir21 sel inactive | HEK293 Tl ctr inactive
Cc1ccc(CON=C2CCN(c3ncc(C(F)(F)F)cc3Cl)CC2)cc1	none | KCNK9 inh conf inactive | Kir21 sel inactive | HEK293 Tl ctr inactive
CC(C)(C)OC(=O)COc1cc(O)c2c(=O)cc(-c3ccccc3)oc2c1	KCNQ1 inh 10, KCNK9 inh -11.5 | KCNK9 inh conf 43.0% | Kir21 sel inactive | HEK293 Tl ctr 34.0%
CCCc1nn2c(=O)cc(COc3ccc(NC(=O)c4ccco4)cc3)nc2s1	none
Cc1ccc(CSc2nc3ccccc3c(=O)[nH]2)cc1	KCNK9 inh -9 | KCNK9 inh conf inactive | Kir21 sel inactive | HEK293 Tl ctr 29.0%
COc1ccccc1CNC(=O)CN1C(=O)NC2(CCCc3ccccc32)C1=O (stereo not drawn)	none (no result: KCNQ1 inh, hERG rescue, KCNQ1 act, KCNK9 inh, Kir21 inh)
Cc1ccc(-c2cc(C(=O)Nc3ccc(S(=O)(=O)Nc4onc(C)c4C)cc3)c3ccccc3n2)cc1	none | KCNK9 inh conf inactive | Kir21 sel inactive | HEK293 Tl ctr inactive
COc1ccc(C(=O)C(CCCCC(CN(C)C)C(=O)c2ccc(OC)cc2)CN(C)C)cc1 (stereo not drawn)	none
Cc1ccc(CN(C)C(=O)c2c(C)nn(-c3ccccc3)c2C)cc1	none | KCNK9 inh conf inactive | Kir21 sel inactive | HEK293 Tl ctr inactive
Cc1cccc(C(=O)NC(=S)Nc2ccc(Cc3ccncc3)cc2)c1	none | KCNK9 inh conf inactive | Kir21 sel inactive | HEK293 Tl ctr inactive
Cc1nc(C(=O)N2CCc3c([nH]c4ccccc34)C2c2cc(F)ccc2F)cs1 (stereo not drawn)	KCNK9 inh -10 | KCNK9 inh conf 46% | Kir21 sel inactive | HEK293 Tl ctr 31%
COc1ccc(NC(=O)CSc2nc3c(sc4ccccc43)c(=O)n2CCCN2CCCC2)cc1	none
CC1CCN(Cc2c(C(=O)N/N=C/c3ccc(C(C)(C)C)cc3)nnn2-c2nonc2N)CC1	none | KCNK9 inh conf inactive | Kir21 sel inactive | HEK293 Tl ctr inactive
CC1(C)Cc2ccccc2-c2nc(NN)[nH]c(=O)c21	none
Oc1cccc2ccc[n+](CC(O)Cn3c4ccccc4c4ccccc43)c12 (stereo not drawn)	none
CCOC(=O)c1c(C)[nH]c(C(=O)COC(=O)C2(C)CC2(Cl)Cl)c1C (stereo not drawn)	KCNK9 inh -17 | KCNK9 inh conf inactive | Kir21 sel inactive | HEK293 Tl ctr inactive
CC(NC(=O)C1CCC1)c1ccc(Br)cc1 (stereo not drawn)	none
CCOC(=O)CNC(=O)N1CCCC(N(C)CCc2ccccc2)C1 (stereo not drawn)	none
Cc1ccc([N+](=O)[O-])cc1N=C(c1cccc(Br)c1)N1CCOCC1	KCNK3 block -12, KCNK9 inh -20 | KCNK9 inh conf 57% | Kir21 sel inactive | HEK293 Tl ctr 33%
CN(C)c1cc(N/N=C/c2ccccc2C(F)(F)F)nc(N(C)C)n1	none | KCNK9 inh conf inactive | Kir21 sel inactive | HEK293 Tl ctr inactive
CC(C)N(C(=O)C(=O)c1cccn1-c1ccccc1C#N)C(C)C	none
O=C(OCc1ccc(Br)cc1)c1cccc(S(=O)(=O)N2CCCC2)c1	KCNK9 inh -12 | KCNK9 inh conf inactive | Kir21 sel inactive | HEK293 Tl ctr 34%
CSc1ncc(CN2CCc3c([nH]c4ccccc34)C2c2cccc(O)c2)cn1 (stereo not drawn)	none
COc1ccc(C(=O)NCCNc2nc3cc(C)c(C)cc3cc2C)cc1	none
Cc1cc2nnc(SC3CCCCN(C(=O)c4ccc(F)cc4)C3=O)n2c2ccccc12 (stereo not drawn)	none | KCNK9 inh conf inactive | Kir21 sel inactive | HEK293 Tl ctr inactive
CCC1(c2ccccc2)NC(=O)N(CC(=O)NC2CCCCCC2)C1=O (stereo not drawn)	none (no result: KCNQ1 inh, hERG rescue, KCNQ1 act, KCNK9 inh, Kir21 inh)
CCOC(=O)N1CCN(C(=O)CCCn2nnnc2CN2CCC(C)CC2)CC1	none
CN(C)CCn1c(=O)n(-c2cccc(Cl)c2)c(=O)c2c3c(sc21)CCCCC3	none | KCNK9 inh conf inactive | Kir21 sel inactive | HEK293 Tl ctr inactive
O=C(O)C(c1ccccc1)N1C(=O)c2cccc3cccc(c23)C1=O (stereo not drawn)	none
CCn1c(SCC(O)c2ccccc2)nnc1-c1ccccc1 (stereo not drawn)	none
CCN(CC)c1ccc(NC(=O)CN(C)Cc2cccs2)cc1	none
COc1ccc(C(=O)CSc2nc3ccccc3n2CC(=O)c2ccccc2)cc1	none
C=CCOc1ccc(/C=C2\SC(=S)N(NS(=O)(=O)c3ccc(C)cc3)C2=O)cc1	KCNQ1 act 24 | KCNK9 inh conf inactive | Kir21 sel inactive | HEK293 Tl ctr inactive
CSc1cccc(NC(=S)Nc2ccc(F)cc2)c1	none
COc1ccccc1OCC(=O)N(Cc1nc(-c2ccc(Cl)cc2)no1)C(C)C	none
CCOC(=O)C1CCCN(C(=O)c2ccc(Cl)c(S(=O)(=O)N3CCCCC3)c2)C1 (stereo not drawn)	none | KCNK9 inh conf inactive | Kir21 sel inactive | HEK293 Tl ctr inactive
Cc1ccc(NC(=O)CN2C(=O)NC3(CCCC3)C2=O)c(Cl)c1	none
COc1ccc(NC2CCCN(C(=O)c3ccc(C)nc3)C2)cc1 (stereo not drawn)	none
CCN(CC)c1ccc(/C=N/N2CCN(Cc3ccccc3)CC2)c(O)c1	none | KCNK9 inh conf inactive | Kir21 sel inactive | HEK293 Tl ctr inactive
Cc1cc(C)c(O)c(-c2n[nH]c3c2C(c2cccc(O)c2)N(Cc2ccco2)C3=O)c1 (stereo not drawn)	KCNK9 inh -11 | KCNK9 inh conf 58% | Kir21 sel inactive | HEK293 Tl ctr 41%
COc1cccc(N2CCN(CC(=O)NC3=Nc4ccccc4N=C(C)C3c3ccccc3)CC2)c1 (stereo not drawn)	KCNK9 inh -14.4 | KCNK9 inh conf 54.0% | Kir21 sel inactive | HEK293 Tl ctr 28.5%
CCN1CCc2c(OCc3ccccc3)cccc2C1=O	none
CCO[C@H]1OC(C(=O)N2CCN(C)CC2)=C[C@@H](c2ccc(Br)cc2)[C@@H]1CCCO	none
Cc1cc([N+](=O)[O-])cc(/C=N/n2c(C)nc3ccccc3c2=O)c1O	none
CC(=O)c1ccc(NC(=O)N2CCCC(C(=O)c3ccc4c(c3)OCO4)C2)cc1 (stereo not drawn)	none
